Measurements reported in ChEMBL document CHEMBL3259728, “Design, synthesis and biological evaluation of some novel substituted quinazolines as antitumor agents” (2014).

Columns and labels:
Type in all cases: functional
[1] = Growth inhibition of human HOP92 cells assessed as cell growth at 10^-4 M after 48 hrs by SRB assay; details: HOP-92, 48 h, read-out: Activity
[2] = Growth inhibition of human UACC257 cells assessed as cell growth at 10^-8 M after 48 hrs by SRB assay; details: UACC-257, 48 h, read-out: Activity
SK-MEL-28 = test: Growth inhibition of human SK-MEL-28 cells assessed as cell growth at 10^-8 M after 48 hrs by SRB assay; details: SK-MEL-28, 48 h, read-out: Activity
[3] = Growth inhibition of human LOXIMVI cells assessed as cell growth at 10^-8 M after 48 hrs by SRB assay; details: LOX IMVI, read-out: Activity
NCI-H226 = test: Growth inhibition of human NCI-H226 cells assessed as cell growth at 10^-8 M after 48 hrs by SRB assay; details: NCI-H226, 48 h, read-out: Activity
CCRF-CEM = test: Growth inhibition of human CCRF-CEM cells assessed as cell growth at 10^-8 M after 48 hrs by SRB assay; details: read-out: Activity
In short: (§1)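 Five-dose NCI panel protocol. Each dose (10^-4 to 10^-8 M, 10-fold steps) was given as 48 h continuous exposure, and protein was measured by SRB staining. Percentage growth at each level is [(Ti−Tz)/(C−Tz)]×100, where Tz is time-zero absorbance and C is untreated control.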

[4] = Growth inhibition of human RXF393 cells assessed as cell growth at 10^-5 M after 48 hrs by SRB assay; details: RXF 393, 48 h, read-out: Activity
[5] = Growth inhibition of human UACC62 cells assessed as cell growth at 10^-5 M after 48 hrs by SRB assay; details: UACC-62, 48 h, read-out: Activity
KM12 = test: Growth inhibition of human KM12 cells assessed as cell growth at 10^-5 M after 48 hrs by SRB assay; details: KM12, 48 h, read-out: Activity
HT-29 = test: Growth inhibition of human HT-29 cells assessed as cell growth at 10^-5 M after 48 hrs by SRB assay; details: HT-29, 48 h, read-out: Activity
COLO 205 [6] = test: Growth inhibition of human COLO205 cells assessed as cell growth at 10^-5 M after 48 hrs by SRB assay; details: COLO 205, 48 h, read-out: Activity; in short: as §1
DU-145 = test: Growth inhibition of human DU145 cells assessed as cell growth at 10^-6 M after 48 hrs by SRB assay; details: DU-145, 48 h, read-out: Activity
ACHN = test: Growth inhibition of human ACHN cells assessed as cell growth at 10^-6 M after 48 hrs by SRB assay; details: read-out: Activity; in short: as §1
[7] = Growth inhibition of human NCI-ADR-RES cells assessed as cell growth at 10^-6 M after 48 hrs by SRB assay; details: read-out: Activity
MDA-MB-435 = test: Growth inhibition of human MDA-MB-435 cells assessed as cell growth at 10^-6 M after 48 hrs by SRB assay; details: MDA-MB-435, 48 h, read-out: Activity
[8] = Growth inhibition of human LOXIMVI cells assessed as cell growth at 10^-6 M after 48 hrs by SRB assay; details: LOX IMVI, read-out: Activity
NCI-H23 = test: Growth inhibition of human NCI-H23 cells assessed as cell growth at 10^-4 M after 48 hrs by SRB assay; details: NCI-H23, 48 h, read-out: Activity
[9] = Growth inhibition of human LOXIMVI cells assessed as cell growth at 10^-5 M after 48 hrs by SRB assay; details: LOX IMVI, read-out: Activity
SK-OV-3 = test: Growth inhibition of human SKOV3 cells assessed as cell growth at 10^-6 M after 48 hrs by SRB assay; details: SK-OV-3, 48 h, read-out: Activity
[10] = Growth inhibition of human HCT15 cells assessed as cell growth at 10^-6 M after 48 hrs by SRB assay; details: HCT-15, 48 h, read-out: Activity
[11] = Growth inhibition of human OVCAR4 cells assessed as cell growth at 10^-8 M after 48 hrs by SRB assay; details: OVCAR-4, 48 h, read-out: Activity
[12] = Growth inhibition of human HCC2998 cells assessed as cell growth at 10^-8 M after 48 hrs by SRB assay; details: HCC 2998, 48 h, read-out: Activity
BT-549 = test: Cytotoxicity against human BT549 cells after 48 hrs by SRB assay; details: BT-549, 48 h
In short: (§2)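 NCI 60-cell-line panel of human tumour lines from nine cancer types. Continuous 48 h exposure at five 10-fold dilutions from 10^-4 to 10^-8 M, with 5-FU as positive control. SRB protein stain read spectrophotometrically at time zero, untreated control and each concentration. GI50, TGI and LC50 were derived from the [(Ti−Tz)/(C−Tz)]×100 growth relations, and out-of-range values are given as > or < the tested limits.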

HOP-62 = test: Growth inhibition of human HOP62 cells assessed as cell growth at 10^-6 M after 48 hrs by SRB assay; details: HOP-62, 48 h, read-out: Activity
MDA-MB-231 = test: Growth inhibition of human MDA-MB-231 cells assessed as cell growth at 10^-7 M after 48 hrs by SRB assay; details: MDA-MB-231, 48 h, read-out: Activity
M14 = test: Growth inhibition of human M14 cells assessed as cell growth at 10^-7 M after 48 hrs by SRB assay; details: M14, 48 h, read-out: Activity
SW-620 = test: Growth inhibition of human SW620 cells assessed as cell growth at 10^-7 M after 48 hrs by SRB assay; details: SW-620, 48 h, read-out: Activity
COLO 205 [13] = test: Growth inhibition of human COLO205 cells assessed as cell growth at 10^-7 M after 48 hrs by SRB assay; details: COLO 205, 48 h, read-out: Activity; in short: as §1
COLO 205 [14] = test: Cytotoxicity against human COLO205 cells after 48 hrs by SRB assay; details: COLO 205, 48 h; in short: as §2
HOP-92 = test: Cytotoxicity against human HOP92 cells after 48 hrs by SRB assay; details: HOP-92, 48 h; in short: as §2
[15] = read-out: LC50 (the source's name)
[16] = read-out: pLC50 (the source's name) (converted)

## Cc1ccc(-c2nc3ccc(Cl)cc3c(=O)n2/N=C/c2ccccc2)cc1
[1]
  growth at 100 µM: 15%
[2]
  growth at 0.01 µM: 100%
SK-MEL-28
  growth at 0.01 µM: 102%
[3]
  growth at 0.01 µM: 98%
NCI-H226
  growth at 0.01 µM: 91%
CCRF-CEM
  growth at 0.01 µM: 98%
[4]
  growth at 10 µM: 41%
[5]
  growth at 10 µM: 62%
KM12
  growth at 10 µM: 74%
HT-29
  growth at 10 µM: 69%
COLO 205 [6]
  growth at 10 µM: 47%
DU-145
  growth at 1 µM: 96%
ACHN
  growth at 1 µM: 40%
[7]
  growth at 1 µM: 89%
MDA-MB-435
  growth at 1 µM: 87%
[8]
  growth at 1 µM: 89%
NCI-H23
  growth at 100 µM: 51%
[9]
  growth at 10 µM: 63%
SK-OV-3
  growth at 1 µM: 93%
[10]
  growth at 1 µM: 93%
[11]
  growth at 0.01 µM: 95%
[12]
  growth at 0.01 µM: 102%
BT-549; read-out: GI50
  GI50: 100 µM
BT-549; [15]
  CC50: > 100 µM
BT-549; read-out: TGI
  TGI: > 100 µM
BT-549; read-out: pGI50 (converted)
  GI50: > 100 µM
BT-549; [16]
  CC50: > 100 µM
BT-549; read-out: pTGI
  TGI: > 100 µM
HOP-62
  growth at 1 µM: 86%
MDA-MB-231
  growth at 0.1 µM: 99%
M14
  growth at 0.1 µM: 96%
SW-620
  growth at 0.1 µM: 93%
COLO 205 [13]
  growth at 0.1 µM: 116%
COLO 205 [14]; read-out: GI50
  GI50: 9 µM
COLO 205 [14]; read-out: LC50
  LC50 (concentration killing 50% of cells): > 100 µM
COLO 205 [14]; read-out: TGI
  TGI: > 100 µM
COLO 205 [14]; read-out: pGI50 (converted)
  GI50: 8.91 µM
COLO 205 [14]; read-out: pLC50 (converted)
  LC50 (concentration killing 50% of cells): > 100 µM
COLO 205 [14]; read-out: pTGI
  TGI: > 100 µM
HOP-92; read-out: GI50
  GI50: 6.74 µM
HOP-92; [15]
  CC50: > 100 µM
HOP-92; read-out: TGI
  TGI: > 100 µM
HOP-92; read-out: pGI50 (converted)
  GI50: 6.76 µM
HOP-92; [16]
  CC50: > 100 µM
HOP-92; read-out: pTGI
  TGI: > 100 µM
